Results: ChEMBL document CHEMBL1134336, “Synthesis and SAR of a new series of COX-2-selective inhibitors: pyrazolo[1,5-a]pyrimidines” (J Med Chem, 2001)

Key:
[1] = biological target: T1, Prostaglandin G/H synthase 2 (Homo sapiens) (UniProt P35354); assay: Percentage inhibition of Prostaglandin G/H synthase 2 activity in human whole blood (HWB) at 10 uM; format: tissue-based
T1 sequence (whole entry): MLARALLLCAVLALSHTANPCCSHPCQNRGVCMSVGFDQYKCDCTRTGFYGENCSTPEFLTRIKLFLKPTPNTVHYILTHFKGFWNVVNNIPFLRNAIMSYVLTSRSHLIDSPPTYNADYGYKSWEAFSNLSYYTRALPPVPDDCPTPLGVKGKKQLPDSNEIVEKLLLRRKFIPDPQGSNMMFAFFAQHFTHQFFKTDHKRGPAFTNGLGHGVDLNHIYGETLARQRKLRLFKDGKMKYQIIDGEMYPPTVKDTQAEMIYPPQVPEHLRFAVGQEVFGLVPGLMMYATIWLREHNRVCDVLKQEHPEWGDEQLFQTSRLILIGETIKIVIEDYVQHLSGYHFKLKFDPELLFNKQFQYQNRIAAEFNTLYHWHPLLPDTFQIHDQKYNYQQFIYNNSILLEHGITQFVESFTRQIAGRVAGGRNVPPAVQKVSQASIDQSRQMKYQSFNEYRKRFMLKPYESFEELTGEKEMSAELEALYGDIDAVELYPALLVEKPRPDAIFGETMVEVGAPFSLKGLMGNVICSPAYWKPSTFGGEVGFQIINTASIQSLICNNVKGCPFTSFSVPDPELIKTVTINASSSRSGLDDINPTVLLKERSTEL
Method in brief: (§1)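 COX-2: human whole blood stimulated with lipopolysaccharide 026:B6, 37 °C, 24 h, with aspirin (20 µg/mL) to block COX-1. PGE2 by enzyme immunoassay after centrifugation. Run in duplicate or repeated.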

[2] = biological target: T2, Prostaglandin G/H synthase 1 (Homo sapiens, UniProt P23219); assay: Percentage of inhibition of Prostaglandin G/H synthase 1 activity in human whole blood (HWB) at 10 uM; format: tissue-based
T2 sequence (P23219 whole entry): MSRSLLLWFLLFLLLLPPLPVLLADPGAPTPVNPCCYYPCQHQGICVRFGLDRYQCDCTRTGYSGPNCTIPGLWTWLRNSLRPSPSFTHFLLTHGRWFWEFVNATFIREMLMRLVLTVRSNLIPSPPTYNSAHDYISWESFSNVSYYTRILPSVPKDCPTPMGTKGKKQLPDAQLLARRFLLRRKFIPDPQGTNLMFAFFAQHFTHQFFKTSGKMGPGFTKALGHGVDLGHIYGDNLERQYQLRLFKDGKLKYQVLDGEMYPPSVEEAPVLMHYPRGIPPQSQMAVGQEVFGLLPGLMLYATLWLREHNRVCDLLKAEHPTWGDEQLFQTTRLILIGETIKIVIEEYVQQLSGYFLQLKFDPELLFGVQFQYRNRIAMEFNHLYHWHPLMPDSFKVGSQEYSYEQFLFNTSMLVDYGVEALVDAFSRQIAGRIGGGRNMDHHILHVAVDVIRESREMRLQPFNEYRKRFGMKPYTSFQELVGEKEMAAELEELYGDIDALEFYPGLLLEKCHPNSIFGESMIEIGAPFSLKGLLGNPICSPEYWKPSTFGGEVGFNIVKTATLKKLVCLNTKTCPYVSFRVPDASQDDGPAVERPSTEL
Method in brief: (§2)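 COX-1: human blood left to clot spontaneously 5 h at 37 °C, then A23187 (5 μM) 30 min further. Stopped at 0 °C with EGTA/MeOH; supernatant TXB2 by enzyme immunoassay. Run in duplicate or repeated.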

[3] = biological target: T1, Prostaglandin G/H synthase 2 (Homo sapiens); assay: Percentage of inhibition of Prostaglandin G/H synthase 2 activity in human whole blood (HWB) at 1 uM; format: tissue-based; method in brief: as §1
[4] = biological target: T2, Prostaglandin G/H synthase 1; assay: Percentage of inhibition of Prostaglandin G/H synthase 1 activity in human whole blood (HWB) at 1 uM; format: tissue-based; method in brief: as §2
[5] = biological target: T2, Prostaglandin G/H synthase 1; format: cell-based, U-937

| SMILES | inhibition [1] [%] | inhibition [2] [%] | inhibition [3] [%] | inhibition [4] [%] | IC50 [5] [µM] |
| --- | --- | --- | --- | --- | --- |
| Cc1cnn2c(-c3ccc(F)cc3)c(-c3ccc(S(C)(=O)=O)cc3)nc2c1C | 100 | 0 | 37.3 | – | – |
| Cc1cnc2c(-c3ccc(F)cc3)c(-c3ccc(S(C)(=O)=O)cc3)nn2c1-c1ccccc1 | 12.3 | 0 | – | – | – |
| Cc1cc(C(F)(F)F)nc2c(-c3ccc(F)cc3)c(-c3ccc(S(C)(=O)=O)cc3)nn12 | 57.2 | 2.5 | – | – | – |
| Cc1cnc2c(-c3ccc(F)c(F)c3)c(-c3ccc(S(C)(=O)=O)cc3)nn2c1C | 100 | 36.3 | 100 | – | – |
| COc1cc(C)nc2c(-c3ccc(F)cc3)c(-c3ccc(S(C)(=O)=O)cc3)nn12 | 0 | 0 | – | – | – |
| Cc1cn2c(-c3ccc(F)cc3)c(-c3ccc(S(C)(=O)=O)cc3)nc2c(C)n1 | 82.4 | 0 | 0 | – | – |
| CS(=O)(=O)c1ccc(-c2nn3c4c(cnc3c2-c2ccc(F)cc2)CSC4)cc1 | 93.6 | 0 | 25 | – | – |
| CCOC(=O)c1cc(C)n2nc(-c3ccc(S(C)(=O)=O)cc3)c(-c3ccc(F)cc3)c2n1 | 41 | 8 | – | – | – |
| Cc1ccn2c(-c3ccc(F)cc3)c(-c3ccc(S(C)(=O)=O)cc3)nc2c1C | 66.7 | 0 | 59.3 | – | – |
| Cc1cn2nc(-c3ccc(S(C)(=O)=O)cc3)c(-c3ccc(F)cc3)c2nc1C | – | 32.6 | – | – | > 10 |
| CC(=O)c1cnc2c(-c3ccc(F)cc3)c(-c3ccc(S(C)(=O)=O)cc3)nn2c1C | 100 | 71.1 | 60.8 | – | – |
| Cc1cnc2c(-c3ccc(F)c(F)c3)c(-c3ccc(S(N)(=O)=O)cc3)nn2c1C | 100 | 68.2 | 97.2 | – | – |
| CS(=O)(=O)c1ccc(-c2nc3cnccc3n2-c2ccc(F)cc2)cc1 | 21.3 | 34.3 | – | – | – |
| Cc1ccn2c(-c3ccc(F)cc3)c(-c3ccc(S(C)(=O)=O)cc3)nc2n1 | 50.7 | 13.5 | – | – | – |
| Cc1cc2c(nc(-c3ccc(S(C)(=O)=O)cc3)n2-c2ccc(F)cc2)c(C)n1 | 4.3 | 0 | – | – | – |
| Cc1nc2c(-c3ccc(F)cc3)c(-c3ccc(S(C)(=O)=O)cc3)nn2c(Cl)c1C | 45.8 | 1.2 | – | – | – |
| CS(=O)(=O)c1ccc(-c2nn3c4c(cnc3c2-c2ccc(F)cc2)CCCC4)cc1 | 100 | 40.4 | 57.7 | – | – |
| CS(=O)(=O)c1ccc(-c2nc3cnccn3c2-c2ccc(F)cc2)cc1 | 42.5 | 6 | – | – | – |
| Cc1nc2c(-c3ccc(F)cc3)c(-c3ccc(S(C)(=O)=O)cc3)nn2c(C)c1C | – | 61.3 | – | – | > 10 |
| CS(=O)(=O)c1ccc(-c2nn3c4c(cnc3c2-c2ccc(F)cc2)CCC4)cc1 | 90.4 | 0 | 48.3 | – | – |
| CS(=O)(=O)c1ccc(-c2nn3c4c(cnc3c2-c2ccc(F)cc2)SCC4)cc1 | 90.7 | 7 | 14.8 | – | – |
| CS(=O)(=O)c1ccc(-c2nc3cccnn3c2-c2ccc(F)cc2)cc1 | 61.2 | 47 | – | – | – |
| Cc1cnc2c(-c3ccc(F)cc3F)c(-c3ccc(S(C)(=O)=O)cc3)nn2c1C | 100 | 80.8 | 61.1 | – | – |
| Cc1cc(C(=O)O)nc2c(-c3ccc(F)cc3)c(-c3ccc(S(C)(=O)=O)cc3)nn12 | 24.6 | 33.5 | – | – | – |
| Cc1cnc2c(-c3ccc(F)cc3)c(-c3ccc(S(N)(=O)=O)cc3)nn2c1C | 99.1 | 22 | 22.5 | – | – |
| CCCCc1nccn2c(-c3ccc(F)cc3)c(-c3ccc(S(C)(=O)=O)cc3)nc12 | 0 | 9.8 | – | – | – |
| CS(=O)(=O)c1ccc(-c2nn3c(C(F)(F)F)ccnc3c2-c2ccc(F)cc2)cc1 | 90.6 | 0 | 3.5 | – | – |
| CS(=O)(=O)c1ccc(-c2nn3c(-c4ccccc4)ccnc3c2-c2ccc(F)cc2)cc1 | 90.4 | 5.7 | 0 | – | – |
| Cc1ccc(-c2c(-c3ccc(S(C)(=O)=O)cc3)nn3c(C)c(C)cnc23)cc1 | 100 | 54.2 | 87.6 | – | – |
| CS(=O)(=O)c1ccc(-c2nn3cccnc3c2-c2ccc(F)cc2)cc1 | 36.2 | 35 | – | – | > 10 |

Second part, the molecule after the results:

| inhibition [1] [%] | inhibition [2] [%] | inhibition [3] [%] | inhibition [4] [%] | IC50 [5] [µM] | SMILES |
| --- | --- | --- | --- | --- | --- |
| 100 | 29.3 | 43.9 | – | – | CCCc1cnnc2c(-c3ccc(F)cc3)c(-c3ccc(S(C)(=O)=O)cc3)nn12 |
| 0 | 7.4 | 31.9 | – | – | CCCc1c(C(=O)O)cnc2c(-c3ccc(F)cc3)c(-c3ccc(S(C)(=O)=O)cc3)nn12 |
| 56.1 | 37.3 | 32.2 | – | – | CCCc1ccnc2c(-c3ccc(F)cc3)c(-c3ccc(S(C)(=O)=O)cc3)nn12 |
| 100 | 91.8 | 50.3 | 0 | – | CCc1cnc2c(-c3ccc(F)cc3)c(-c3ccc(S(C)(=O)=O)cc3)nn2c1C |
| 84.6 | 7.3 | 4.4 | – | – | Cc1c(CF)cnc2c(-c3ccc(F)cc3)c(-c3ccc(S(C)(=O)=O)cc3)nn12 |
| 58.3 | 0 | 11 | – | – | CCCCc1cc(C)nc2c(-c3ccc(F)cc3)c(-c3ccc(S(C)(=O)=O)cc3)nn12 |
| 14.3 | 32.5 | – | – | – | Cc1cc(Cl)n2nc(-c3ccc(S(C)(=O)=O)cc3)c(-c3ccc(F)cc3)c2n1 |
| – | 8.3 | – | – | > 10 | Cc1cc(C)n2nc(-c3ccc(S(C)(=O)=O)cc3)c(-c3ccc(F)cc3)c2n1 |
| 100 | 100 | 69 | 53.9 | – | Cc1c(C(F)(F)F)cnc2c(-c3ccc(F)cc3)c(-c3ccc(S(C)(=O)=O)cc3)nn12 |
| 100 | 42.7 | 56.5 | – | – | Cc1cnc2c(-c3ccc(F)cc3)c(-c3ccc(S(C)(=O)=O)cc3)nn2c1CO |
| – | 8.2 | – | – | > 10 | Cc1cnc2c(-c3ccc(F)cc3)c(-c3ccc(S(C)(=O)=O)cc3)nn2c1 |
| 100 | 88.7 | 50.9 | – | – | CCc1nnc2c(-c3ccc(F)cc3)c(-c3ccc(S(C)(=O)=O)cc3)nn2c1CC |
| 90.3 | 4.75 | 18.1 | – | – | Cc1nc(C)n2nc(-c3ccc(S(C)(=O)=O)cc3)c(-c3ccc(F)cc3)c2n1 |
| 21.9 | 8.1 | – | – | – | Cc1cc(O)n2nc(-c3ccc(S(C)(=O)=O)cc3)c(-c3ccc(F)cc3)c2n1 |
| – | 50.5 | – | – | > 10 | Cc1ccnc2c(-c3ccc(F)cc3)c(-c3ccc(S(C)(=O)=O)cc3)nn12 |
| 95 | 18.7 | 17.9 | – | – | CCCc1c(C)nnc2c(-c3ccc(F)cc3)c(-c3ccc(S(C)(=O)=O)cc3)nn12 |
| 89.7 | 69.8 | 0.9 | – | – | CCCCc1cnnc2c(-c3ccc(F)cc3)c(-c3ccc(S(C)(=O)=O)cc3)nn12 |
| 100 | 61.9 | 74.9 | – | – | CCc1nnc2c(-c3ccc(F)cc3)c(-c3ccc(S(C)(=O)=O)cc3)nn2c1C |
| 56.3 | 8.3 | – | – | – | Cc1c(C(=O)O)cnc2c(-c3ccc(F)cc3)c(-c3ccc(S(C)(=O)=O)cc3)nn12 |
| 100 | 83.8 | 84.3 | 18.9 | – | Cc1c(Br)cnc2c(-c3ccc(F)cc3)c(-c3ccc(S(C)(=O)=O)cc3)nn12 |
| 100 | 82.8 | 62.3 | – | – | CCc1c(C)cnc2c(-c3ccc(F)cc3)c(-c3ccc(S(C)(=O)=O)cc3)nn12 |
| 54.6 | 7.7 | – | – | – | CCCCc1nc(C)nc2c(-c3ccc(F)cc3)c(-c3ccc(S(C)(=O)=O)cc3)nn12 |
| 100 | 86.2 | 51.5 | 6.8 | – | CCCCc1cc(C)n2nc(-c3ccc(S(C)(=O)=O)cc3)c(-c3ccc(F)cc3)c2n1 |
| – | 19 | – | – | > 10 | Cc1ccn2nc(-c3ccc(S(C)(=O)=O)cc3)c(-c3ccc(F)cc3)c2n1 |
| 100 | 1.2 | 40.5 | – | – | Cc1nnc2c(-c3ccc(F)cc3)c(-c3ccc(S(C)(=O)=O)cc3)nn2c1C |
